Measurements gathered from unrelated publications.
Protocols differ between the studies behind these lines.
Target: Membrane-associated tyrosine- and threonine-specific cdc2-inhibitory kinase (PKMYT1, Homo sapiens, UniProt Q99640)
Residues used in one study (Q99640 1-499): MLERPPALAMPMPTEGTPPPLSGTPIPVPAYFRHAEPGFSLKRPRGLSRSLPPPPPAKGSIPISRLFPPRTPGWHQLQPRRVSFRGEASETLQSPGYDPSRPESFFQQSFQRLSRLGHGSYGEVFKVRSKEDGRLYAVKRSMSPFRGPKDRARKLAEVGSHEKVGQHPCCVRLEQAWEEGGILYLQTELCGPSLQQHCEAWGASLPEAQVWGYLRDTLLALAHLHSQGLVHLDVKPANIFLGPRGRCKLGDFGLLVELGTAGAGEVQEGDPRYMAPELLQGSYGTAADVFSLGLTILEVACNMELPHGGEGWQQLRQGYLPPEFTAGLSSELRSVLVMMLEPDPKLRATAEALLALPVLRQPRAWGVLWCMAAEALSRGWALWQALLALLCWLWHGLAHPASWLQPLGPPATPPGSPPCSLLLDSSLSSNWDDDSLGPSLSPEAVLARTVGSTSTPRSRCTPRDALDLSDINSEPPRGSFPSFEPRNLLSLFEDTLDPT

C[C@H](NC(=O)c1cnc2n1[C@](C)(Cc1ccc(C#N)cc1)C(=O)N2c1cc(Cl)c(F)c(Cl)c1)C(=O)NC1(c2ccccn2)CC1
remaining binding (cell-free assay; competition with immobilised ligand; 1 µM): 79%

C[C@@H]1CCN(c2nccc(-c3cnn4ncccc34)n2)C1
remaining binding (binding; 1 µM): 99%

O=C(Nc1cnn(-c2csc(C(=O)NC3COC3)c2)c1)Nc1ccccc1Cl
remaining activity (enzyme activity; inhibitor; 5 µM): 87%

CC(C)(C)c1nc(-c2cccc(NS(=O)(=O)c3c(F)cccc3F)c2F)c(-c2ccnc(N)n2)s1
remaining activity (enzyme activity; inhibitor; radiometric; 1 µM): 88%

c1cnn2ncc(-c3ccnc(N4CCC45COC5)n3)c2c1
remaining binding (binding; 1 µM): 97%

CNCc1ccccc1-c1csc([C@H](C)Nc2nc(C)nc3cc(OC)c(OC)cc23)c1
remaining binding (cell-free assay; competition with immobilised ligand; 1 µM): 100%

Cc1ccc(C(=O)Nc2ccc(CN3CCN(C)CC3)c(C(F)(F)F)c2)cc1C#Cc1cnc2cccnn12
remaining activity (enzyme activity; inhibitor; 23.5 nM): 84%

O=C(Nc1cnn(-c2csc(C(=O)NC3COC3)c2)c1)Nc1c(F)cccc1Cl
remaining activity (enzyme activity; inhibitor; 5 µM): 89.6%

CC(C)(C)c1nc2c(s1)c1nc(N)ncc1c1ccc(NS(=O)(=O)c3c(F)cccc3F)c(F)c12
remaining activity (enzyme activity; inhibitor; radiometric; 1 µM): 84%

C=CCn1c(=O)c2cnc(Nc3ccc(N4CCN(C)CC4)cc3)nc2n1-c1cccc(C(C)(C)O)n1
ΔTm (thermal stability; DSF; 100 µM): 3 °C

Nc1ncnc2occ(-c3ccc(NC(=O)Nc4cc(C(F)(F)F)ccc4F)cc3)c12
remaining signal (cell-free assay; inhibitor; 20 µM): 75%
